Published values pooled from the literature.
Lines come from different studies, so protocols differ.
Target: Serine/threonine-protein kinase LATS2 (LATS2, Homo sapiens, UniProt Q9NRM7)
One construct used (Q9NRM7 1-1088): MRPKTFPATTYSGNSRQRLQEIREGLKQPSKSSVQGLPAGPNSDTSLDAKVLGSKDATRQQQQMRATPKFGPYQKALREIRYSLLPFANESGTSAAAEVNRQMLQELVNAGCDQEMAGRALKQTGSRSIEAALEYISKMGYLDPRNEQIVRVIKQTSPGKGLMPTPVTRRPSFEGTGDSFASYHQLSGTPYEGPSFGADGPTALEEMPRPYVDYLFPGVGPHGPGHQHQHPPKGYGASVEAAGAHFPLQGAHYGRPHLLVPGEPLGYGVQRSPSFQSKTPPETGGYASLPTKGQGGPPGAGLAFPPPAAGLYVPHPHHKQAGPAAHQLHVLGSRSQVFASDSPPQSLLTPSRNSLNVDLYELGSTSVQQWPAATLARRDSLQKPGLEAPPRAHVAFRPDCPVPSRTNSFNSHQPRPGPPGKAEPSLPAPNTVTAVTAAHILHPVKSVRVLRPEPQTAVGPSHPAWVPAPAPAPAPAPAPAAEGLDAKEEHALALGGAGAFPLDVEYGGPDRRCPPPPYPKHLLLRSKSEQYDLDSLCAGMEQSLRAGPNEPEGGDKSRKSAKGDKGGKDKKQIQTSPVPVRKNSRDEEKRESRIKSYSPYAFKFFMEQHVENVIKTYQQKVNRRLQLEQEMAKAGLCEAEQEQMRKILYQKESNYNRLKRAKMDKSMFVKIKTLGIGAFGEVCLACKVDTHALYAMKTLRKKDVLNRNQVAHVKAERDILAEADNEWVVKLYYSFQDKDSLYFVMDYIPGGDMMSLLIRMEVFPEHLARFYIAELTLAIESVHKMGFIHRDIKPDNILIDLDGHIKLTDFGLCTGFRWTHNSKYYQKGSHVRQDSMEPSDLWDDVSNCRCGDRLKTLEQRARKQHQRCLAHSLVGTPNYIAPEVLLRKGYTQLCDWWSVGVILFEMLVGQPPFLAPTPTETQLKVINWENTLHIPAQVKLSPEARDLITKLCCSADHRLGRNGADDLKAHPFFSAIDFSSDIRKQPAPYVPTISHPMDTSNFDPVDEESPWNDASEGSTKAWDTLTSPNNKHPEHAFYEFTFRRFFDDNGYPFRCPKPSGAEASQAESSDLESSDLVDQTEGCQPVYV

Compound	observed	mode	method	cells	concentration	measurement	value
Cn1cnc(Br)c1C1=CN(c2ncnc3[nH]cnc23)CCS1	enzyme activity	inhibitor	radiometric		50 nM	inhibition	29.1%
CC(C)(O)[C@H]1CC[C@H](Nc2ccc3ncc(-c4cccc(C(F)(F)F)c4)n3n2)CC1	enzyme activity	inhibitor			1 µM	remaining activity	61.4%
Cn1cncc1C1=CN(c2ncnc3[nH]cnc23)CCS1	enzyme activity	inhibitor	radiometric		50 nM	inhibition	34.2%
O=C(NCc1ncc(C(F)(F)F)cc1Cl)c1ccc2c(c1)C1(CCS(=O)(=O)CC1)[C@H](C1CC1)N2S(=O)(=O)c1ccc(F)cc1	cell-free assay		competition with immobilised ligand		1 µM	remaining binding	100%
Cc1cnn2ncc(-c3ccnc(N(C)C)n3)c2c1	binding				1 µM	remaining binding	84%
Nc1ncnc2occ(-c3ccc(NC(=O)Nc4cc(C(F)(F)F)ccc4F)cc3)c12	cell-free assay	inhibitor			20 µM	remaining signal	3.7%
Cc1ccc(C(=O)Nc2ccc(CN3CCN(C)CC3)c(C(F)(F)F)c2)cc1C#Cc1cnc2cccnn12	enzyme activity	inhibitor			23.5 nM	remaining activity	95%
O=C(Nc1cnn(-c2csc(C(=O)NC3COC3)c2)c1)Nc1ccccc1Cl	enzyme activity	inhibitor			5 µM	remaining activity	96%
COc1ccc2c(c1)O[C@H](c1ccc(OC)c(OC)c1)C[C@@H]2NC(=O)C1(c2ccc3c(c2)OC(F)(F)O3)CC1	cell-free assay		competition with immobilised ligand		1 µM	remaining binding	89%
CCN1CCN(Cc2ccc(NC(=O)c3ccc(C)c(/C=C/c4cnc5[nH]ccc5c4OC)c3)cc2C(F)(F)F)CC1	target engagement in cells	inhibitor	chemoproteomics	A-375	5 µM	inhibition	-21.8%
O=C(Nc1cnn(-c2csc(C(=O)NC3COC3)c2)c1)Nc1c(F)cccc1Cl	enzyme activity	inhibitor			5 µM	remaining activity	104%
COc1cc(-c2cc(-c3ccc(N4CCNCC4)cc3)cnc2C)cc(OC)c1OC	enzyme activity	inhibitor			1 µM	inhibition	2%
